Source: ChEMBL document CHEMBL5131497, “Design, Synthesis, and Characterization of TNP-2198, a Dual-Targeted Rifamycin-Nitroimidazole Conjugate with Potent Activity against Microaerophilic and Anaerobic Bacterial Pathogens” (J Med Chem, 2022)
≈ marks a conversion by molar mass, not a printed value.

How the values were obtained:
Type in all cases: functional
Staphylococcus aureus = experiment: Antibacterial activity against Staphylococcus aureus ATCC 29213
Helicobacter pylori [1] = experiment: Antibacterial activity against Helicobacter pylori ATCC 700392
How it was run: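 Agar dilution per CLSI. Wild-type H. pylori ATCC 700392 (CB1531). Drugs prepared from 100× stocks as 2-fold dilutions in Mueller–Hinton agar with aged (≥2 weeks) sheep blood (5% v/v). Combinations were at 1:1 molar ratio. MIC read after 5 days at 35 °C under microaerobic atmosphere from a campylobacter gas-generating system.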

Clostridioides difficile [2] = experiment: Antibacterial activity against Clostridioides difficile ATCC 9689
Clostridioides difficile [3] = experiment: Antibacterial activity against rifampicin-resistant Clostridioides difficile harboring rpoBQ489K mutant
Clostridioides difficile [4] = experiment: Antibacterial activity against Clostridioides difficile BAA 1382
Helicobacter pylori [5] = experiment: Antibacterial activity against rifampicin resistant Helicobacter pylori harboring rpoBL525I/D530N mutant

MIC (Staphylococcus aureus) | MIC (Helicobacter pylori [1]) | MIC (Clostridioides difficile [2]) | Compound | MIC (Clostridioides difficile [3]) | MIC (Clostridioides difficile [4]) | MIC (Helicobacter pylori [5])
0.008 µg/mL (≈ 0.00831 µM) | 0.25 µg/mL (≈ 0.26 µM) | 0.001 µg/mL (≈ 0.00104 µM) | CO[C@H]1/C=C/O[C@@]2(C)Oc3c(C)c(O)c4c(O)c(c(N5CCN(CC6(C)Cn7cc([N+](=O)[O-])nc7O6)CC5)c(O)c4c3C2=O)NC(=O)/C(C)=C\C=C\[C@H](C)[C@H](O)[C@@H](C)[C@@H](O)[C@@H](C)[C@H](OC(C)=O)[C@@H]1C (some centres undefined) |  |  | 
< 0.004 µg/mL | 0.25 µg/mL (≈ 0.237 µM) |  | CO[C@H]1/C=C/O[C@@]2(C)Oc3c(C)c(O)c4c(O)c(c(N5CCN(Cc6ccc(OCC7Cn8cc([N+](=O)[O-])nc8O7)cc6)CC5)c(O)c4c3C2=O)NC(=O)/C(C)=C\C=C\[C@H](C)[C@H](O)[C@@H](C)[C@@H](O)[C@@H](C)[C@H](OC(C)=O)[C@@H]1C (some centres undefined) |  |  | 
0.015 µg/mL (≈ 0.0157 µM) | 0.06 µg/mL (≈ 0.0626 µM) |  | CO[C@H]1/C=C/O[C@@]2(C)Oc3c(C)c(O)c4c(c3C2=O)C2=NC3(CCN(CC5Cn6cc([N+](=O)[O-])nc6O5)CC3)NC2=C(NC(=O)/C(C)=C\C=C\[C@H](C)[C@H](O)[C@@H](C)[C@@H](O)[C@@H](C)[C@H](OC(C)=O)[C@@H]1C)C4=O (some centres undefined) |  |  | 
2 µg/mL (≈ 1.99 µM) | 4 µg/mL (≈ 3.97 µM) |  | CO[C@H]1/C=C/O[C@@]2(C)Oc3c(C)c(O)c4c(O)c(c(N5CCN(C(=O)CO[C@@H]6COc7nc([N+](=O)[O-])cn7C6)CC5)c(O)c4c3C2=O)NC(=O)/C(C)=C\C=C\[C@H](C)[C@H](O)[C@@H](C)[C@@H](O)[C@@H](C)[C@H](OC(C)=O)[C@@H]1C |  |  | 

More lines, now with the values behind:

Compound | MIC (Staphylococcus aureus) | MIC (Helicobacter pylori [1]) | MIC (Clostridioides difficile [2]) | MIC (Clostridioides difficile [3]) | MIC (Clostridioides difficile [4]) | MIC (Helicobacter pylori [5])
C[C@]1(COc2ccc(N3CCC(Oc4ccc(OC(F)(F)F)cc4)CC3)cc2)Cn2cc([N+](=O)[O-])nc2O1 | > 32 µg/mL | 2 µg/mL (≈ 3.74 µM) | > 16 µg/mL |  |  | 
CO[C@H]1/C=C/O[C@@]2(C)Oc3c(C)c(O)c4c(=O)c(c5oc6cc(N7CCN(CCn8c([N+](=O)[O-])cnc8C)CC7)cc(O)c6nc-5c4c3C2=O)NC(=O)/C(C)=C\C=C\[C@H](C)[C@H](O)[C@@H](C)[C@@H](O)[C@@H](C)[C@H](OC(C)=O)[C@@H]1C | < 0.03 µg/mL | 0.004 µg/mL (≈ 0.00385 µM) | 0.002 µg/mL (≈ 0.00193 µM) | 2 µg/mL (≈ 1.93 µM) | 0.001 µg/mL (≈ 0.000963 µM) | 0.5 µg/mL (≈ 0.482 µM)
CO[C@H]1/C=C/O[C@@]2(C)Oc3c(C)c(O)c4c(O)c(c(/C=N/N5CCN(CCn6c([N+](=O)[O-])cnc6C)CC5)c(O)c4c3C2=O)NC(=O)/C(C)=C\C=C\[C@H](C)[C@H](O)[C@@H](C)[C@@H](O)[C@@H](C)[C@H](OC(C)=O)[C@@H]1C | 0.03 µg/mL (≈ 0.0312 µM) | 0.25 µg/mL (≈ 0.26 µM) | 0.002 µg/mL (≈ 0.00208 µM) | 2 µg/mL (≈ 2.08 µM) | 0.0005 µg/mL (≈ 0.00052 µM) | 2 µg/mL (≈ 2.08 µM)
CO[C@H]1/C=C/O[C@@]2(C)Oc3c(C)c(O)c4c(=O)c(c5oc6cc(N7CCN(c8ccc(OCC9(C)Cn%10cc([N+](=O)[O-])nc%10O9)cc8)CC7)cc(O)c6nc-5c4c3C2=O)NC(=O)/C(C)=C\C=C\[C@H](C)[C@H](O)[C@@H](C)[C@@H](O)[C@@H](C)[C@H](OC(C)=O)[C@@H]1C (some centres undefined) | < 0.008 µg/mL | 0.06 µg/mL (≈ 0.0518 µM) | 0.03 µg/mL (≈ 0.0259 µM) |  |  | 
CO[C@H]1/C=C/O[C@@]2(C)Oc3c(C)c(O)c4c(O)c(c(N5CCN(CCn6c([N+](=O)[O-])cnc6C)CC5)c(O)c4c3C2=O)NC(=O)/C(C)=C\C=C\[C@H](C)[C@H](O)[C@@H](C)[C@@H](O)[C@@H](C)[C@H](OC(C)=O)[C@@H]1C | < 0.015 µg/mL | 0.06 µg/mL (≈ 0.0642 µM) | 0.00025 µg/mL (≈ 0.000267 µM) |  | 0.00025 µg/mL (≈ 0.000267 µM) | 
CO[C@H]1/C=C/O[C@@]2(C)Oc3c(C)c(O)c4c(O)c(c5c(nc6ccc(CCC(=O)N7CCN(CCn8c([N+](=O)[O-])cnc8C)CC7)cn65)c4c3C2=O)NC(=O)/C(C)=C\C=C\[C@H](C)[C@H](O)[C@@H](C)[C@@H](O)[C@@H](C)[C@H](OC(C)=O)[C@@H]1C |  | 1 µg/mL (≈ 0.939 µM) | 0.004 µg/mL (≈ 0.00376 µM) | 4 µg/mL (≈ 3.76 µM) | 0.004 µg/mL (≈ 0.00376 µM) | > 8 µg/mL
CO[C@H]1/C=C/O[C@@]2(C)Oc3c(C)c(O)c4c(O)c(c(N5CCN(Cc6ccc(CO[C@@H]7COc8nc([N+](=O)[O-])cn8C7)cc6)CC5)c(O)c4c3C2=O)NC(=O)/C(C)=C\C=C\[C@H](C)[C@H](O)[C@@H](C)[C@@H](O)[C@@H](C)[C@H](OC(C)=O)[C@@H]1C | < 0.008 µg/mL | 0.5 µg/mL (≈ 0.468 µM) | 0.008 µg/mL (≈ 0.00748 µM) |  |  | 
